Molecular target: T1, Chloride anion exchanger (Mus musculus, UniProt Q9WVC8)
T1 sequence (Q9WVC8 whole entry): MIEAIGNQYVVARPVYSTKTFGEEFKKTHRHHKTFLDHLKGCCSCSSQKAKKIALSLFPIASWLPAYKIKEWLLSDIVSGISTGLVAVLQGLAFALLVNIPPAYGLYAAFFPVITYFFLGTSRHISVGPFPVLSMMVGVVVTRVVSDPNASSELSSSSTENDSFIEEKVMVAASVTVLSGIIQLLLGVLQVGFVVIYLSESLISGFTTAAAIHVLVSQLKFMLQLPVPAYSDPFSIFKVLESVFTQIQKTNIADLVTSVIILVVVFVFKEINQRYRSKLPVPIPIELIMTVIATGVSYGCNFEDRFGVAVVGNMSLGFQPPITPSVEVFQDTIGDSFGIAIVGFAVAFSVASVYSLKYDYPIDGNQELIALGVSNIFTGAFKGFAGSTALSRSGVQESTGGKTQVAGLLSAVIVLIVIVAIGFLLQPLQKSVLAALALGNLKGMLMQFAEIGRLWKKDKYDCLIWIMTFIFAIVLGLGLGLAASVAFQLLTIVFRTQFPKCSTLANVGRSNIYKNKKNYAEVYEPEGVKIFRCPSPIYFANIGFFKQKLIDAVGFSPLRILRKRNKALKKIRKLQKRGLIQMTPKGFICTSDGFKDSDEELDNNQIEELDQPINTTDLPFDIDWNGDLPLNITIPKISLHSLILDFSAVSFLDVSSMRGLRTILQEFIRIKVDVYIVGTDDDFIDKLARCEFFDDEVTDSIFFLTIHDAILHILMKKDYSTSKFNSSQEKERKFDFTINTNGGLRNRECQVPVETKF
Assay: Inhibition of mouse slc26a3 expressed in FRT cells co-expressing EYFP-H148Q/I152L/F46L assessed as reduction in protein-mediated chloride/iodide exchange preincubated for 10 mins followed by NaI-substituted PBS addition and measured by YFP-based fluorescence assay
Assay type: cell-based
Details: not given
Procedure, shortened: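 Chloride/iodide exchange was assayed in FRT cells co-expressing murine slc26a3 and EYFP-H148Q/I152L/F46L. Cells in PBS received iodide-substituted PBS (NaCl replaced by 140 mM NaI), and the fluorescence quenching rate was measured. Concentration–inhibition data were fitted to a single-site model for IC50. Data are representative of 3 replicates.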

Row | SMILES | IC50 [µM]
1 | Cc1cccc(COc2ccc3c(C)c(CC(=O)O)c(=O)oc3c2C)c1 | 0.5
2 | Cc1c(CC(=O)O)c(=O)oc2c(C)c(OCc3cc(C(F)(F)F)cc(C(F)(F)F)c3)ccc12 | 0.3
3 | CCCCOc1ccc2c(C)c(CC(=O)O)c(=O)oc2c1C | 1.5
4 | CCCOc1ccc2c(C)c(CC(=O)O)c(=O)oc2c1C | > 5
5 | Cc1cccc(S(=O)(=O)Oc2ccc3c(C)c(CC(=O)O)c(=O)oc3c2C)c1 | > 5
6 | Cc1c(CC(=O)O)c(=O)oc2c(C)c(OCc3ccccc3Br)ccc12 | 10
7 | Cc1c(CC(=O)O)c(=O)oc2c(C)c(OCc3cccc(C(F)(F)F)n3)ccc12 | > 5
8 | Cc1c(CC(=O)O)c(=O)oc2c(C)c(OCc3ccc(Cl)cc3)ccc12 | > 5
9 | Cc1c(OCc2cccc(I)c2)ccc2cc(C(=O)O)c(=O)oc12 | > 5
10 | Cc1c(CC(=O)O)c(=O)oc2c(C)c(OCc3ccncc3)ccc12 | > 5
11 | Cc1c(OCc2cccc(Br)c2)ccc2cc(C(=O)O)c(=O)oc12 | > 5
12 | Cc1c(CC(=O)O)c(=O)oc2c(C)c(OCc3ccccc3Cl)ccc12 | 18
13 | Cc1c(CC(=O)O)c(=O)oc2c(C)c(OCCC(=O)O)ccc12 | > 5
14 | Cc1c(CC(=O)O)c(=O)oc2c(C)c(OCCn3cccc3)ccc12 | > 5
15 | Cc1c(CC(=O)O)c(=O)oc2c(C)c(OCc3cccnc3)ccc12 | > 5
16 | Cc1c(CCC(=O)O)c(=O)oc2c(C)c(OCc3cccc(Br)c3)ccc12 | > 5
17 | Cc1c(OCc2cccc(Br)c2)ccc2cc(C(N)=O)c(=O)oc12 | > 5

Row | SMILES | IC50 [µM]
18 | Cc1c(CC(=O)O)c(=O)oc2c(C)c(OCc3cccc(F)c3)ccc12 | 0.9
19 | Cc1c(CC(=O)O)c(=O)oc2c(C)c(OCc3ccccn3)ccc12 | > 5
20 | Cc1c(CC(=O)O)c(=O)oc2c(C)c(OCc3ccc(Br)cc3)ccc12 | > 5
21 | Cc1c(CCC(=O)O)c(=O)oc2c(C)c(OCc3cccc(I)c3)ccc12 | > 5
22 | Cc1c(CC(N)=O)c(=O)oc2c(C)c(OCc3cccc(Br)c3)ccc12 | 3.3
23 | COCCOc1ccc2c(C)c(CC(=O)O)c(=O)oc2c1C | > 5
24 | Cc1c(CC(=O)O)c(=O)oc2c(C)c(OS(=O)(=O)c3cccc(Cl)c3)ccc12 | > 5
25 | Cc1c(OCc2cccc(Br)c2)ccc2cc(C(=O)NO)c(=O)oc12 | 0.45
26 | Cc1c(CC(=O)O)c(=O)oc2c(C)c(OCc3cccc(Cl)c3)ccc12 | 1
27 | CCCCCOc1ccc2c(C)c(CC(=O)O)c(=O)oc2c1C | 1
28 | C=CCOc1ccc2c(C)c(CC(=O)O)c(=O)oc2c1C | > 5
29 | Cc1c(CC(=O)O)c(=O)oc2c(C)c(OCc3ccc(I)cc3)ccc12 | > 5
30 | Cc1c(CC(=O)O)c(=O)oc2c(C)c(OCCc3cccc(C(F)(F)F)c3)ccc12 | > 5
31 | Cc1c(CC(=O)O)c(=O)oc2c(C)c(OCc3cccc(CO)n3)ccc12 | > 5
32 | Cc1c(CC(=O)O)c(=O)oc2c(C)c(OCc3cc(F)cc(C(F)(F)F)c3)ccc12 | 0.06
33 | Cc1cc(C)cc(COc2ccc3c(C)c(CC(=O)O)c(=O)oc3c2C)c1 | 15

System: not listed separately
Assay: AUC in mouse at 5 mg/kg, po by LC-MS analysis
Assay type: ADME, organism-based
Details: in vivo
Procedure, shortened: (§1)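 Single intraperitoneal or oral dose in mice at 5 mg/kg (vehicle: saline with 5% DMSO and 10% Kolliphor HS 15) or 10 mg/kg (vehicle: PBS with 5% DMSO and 20% (2-hydroxypropyl)-β-cyclodextrin). Blood taken by retroorbital puncture at set times, serum separated by centrifugation at 4000 g for 20 min at 24 °C, compound quantified by LC/MS.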

Row | SMILES | AUC [µM·h]
34 | Cc1c(CC(=O)O)c(=O)oc2c(C)c(OCc3cccc(Br)c3)ccc12 | 124

System: not listed separately
Assay: Tmax in mouse at 5 mg/kg, po by LC-MS analysis
Assay type: ADME, organism-based
Details: in vivo
Procedure, shortened: as §1

Row | SMILES | Tmax [h]
35 | Cc1c(CC(=O)O)c(=O)oc2c(C)c(OCc3cccc(Br)c3)ccc12 | 5.8

System: not listed separately
Assay: Cmax in mouse at 5 mg/kg, po by LC-MS analysis
Assay type: ADME, organism-based
Set-up: dose 5 mg/kg, route oral
Details: in vivo
Procedure, shortened: as §1

Row | SMILES | Cmax [µM]
36 | Cc1c(CC(=O)O)c(=O)oc2c(C)c(OCc3cccc(Br)c3)ccc12 | 9.4

System: not listed separately
Assay: Cmax in mouse at 5 mg/kg, ip by LC-MS analysis
Assay type: ADME, organism-based
Set-up: dose 5 mg/kg, route intraperitoneal
Details: in vivo
Procedure, shortened: as §1

Row | SMILES | Cmax [µM]
37 | Cc1c(CC(=O)O)c(=O)oc2c(C)c(OCc3cccc(Br)c3)ccc12 | 24.3

System: not listed separately
Assay: AUC in mouse at 5 mg/kg, ip by LC-MS analysis
Assay type: ADME, organism-based
Details: in vivo
Procedure, shortened: as §1

Row | SMILES | AUC [µM·h]
38 | Cc1c(CC(=O)O)c(=O)oc2c(C)c(OCc3cccc(Br)c3)ccc12 | 231

System: not listed separately
Assay: Time at which serum concentration stays above in vitro IC50 for inhibition of mouse slc26a3 expressed in FRT cells in mouse at 5 mg/kg, po or ip by LC-MS analysis
Assay type: organism-based
Details: in vivo
Procedure, shortened: as §1

Row | SMILES | Time
39 | Cc1c(CC(=O)O)c(=O)oc2c(C)c(OCc3cccc(Br)c3)ccc12 | >= 24 hr

System: not listed separately
Assay: Tmax in mouse at 5 mg/kg, ip by LC-MS analysis
Assay type: ADME, organism-based
Details: in vivo
Procedure, shortened: as §1

Row | SMILES | Tmax [h]
40 | Cc1c(CC(=O)O)c(=O)oc2c(C)c(OCc3cccc(Br)c3)ccc12 | 1.5
